Results on 8 compounds are retold here after ChEMBL document CHEMBL1148969, “Lanostanoid triterpenes from Laetiporus sulphureus and apoptosis induction on HL-60 human myeloid leukemia cells” (J Nat Prod, 2004).

Activity calls are given as the source filed them. The calls are words filed in the database; no cut-off is given here.

Experiment [1] has as its system HL-60. As to the kind of experiment: Cytotoxicity against human HL60 cells after 96 hrs by MTT assay. In kind it is functional, cell-based. To be noted: for IC50: HL-60, 96 h. The procedure, abridged:
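HL-60 promyelocytic leukemia cells; growth inhibition read by MTT; IC50 determined graphically for each experiment by curve fitting. Mean ± SEM of two independent experiments with three determinations each; ursolic acid as positive control.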

The test system of experiment [2] is HL-60. As to the kind of experiment: Induction apoptosis in human HL60 cells assessed as condensation of chromatin at 10 uM after 8 hrs by fluorescence microscopy. The class given is functional, cell-based. The procedure, abridged: (§1)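 HL-60 cells cultured with or without 10 µM compound for 8 h, stained with Hoechst 33258; nuclei examined by fluorescence microscopy for chromatin condensation, shrinkage and apoptotic bodies.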

Experiment [3] has as its system HL-60. As to the kind of experiment: Induction apoptosis in human HL60 cells assessed as appearance of apoptotic bodies at 10 uM after 8 hrs by fluorescence microscopy. The class given is functional, cell-based. The procedure, abridged: as §1
The test system of experiment [4] is HL-60. As to the kind of experiment: Induction apoptosis in human HL60 cells assessed as […] DNA fragmentation at 30 uM after 16 hrs by electrophoresis. The class given is functional, cell-based. Summed up: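 Cells treated 16 h at 30 µM; total cellular DNA extracted, run on 2% agarose gel, ethidium bromide stained and internucleosomal ladder viewed under UV; etoposide 3 µM positive control.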

Experiment [5] deals with HL-60. Briefly: Induction apoptosis in human HL60 cells assessed as caspase 3 activity after 6 hrs. In kind it is functional, cell-based. The procedure, abridged: (§2)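 HL-60 cells given 10 µM for 6 h; lysates with equal protein incubated with colorimetric substrate DEVD-pNA, absorbance at 405 nm. Expressed as fold increase over untreated control; representative experiment in duplicate; etoposide 10 µM positive control.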

The test system of experiment [6] is HL-60. Briefly: Induction apoptosis in human HL60 cells assessed as appearance of apoptotic nuclei at 30 uM after 8 hrs by fluorescence microscopy. In kind it is functional, cell-based. Summed up: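 Cells exposed to 30 µM for 8 h, then Hoechst 33258 (bisbenzimide) stained; apoptotic nuclei counted by fluorescence microscopy. Mean ± standard error of one experiment in triplicate, repeated once separately; etoposide as positive control.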

For experiment [7], the system named is HL-60. Briefly: Induction apoptosis in human HL60 cells assessed as caspase 3 activity at 10 uM after 6 hrs relative to control. The class given is functional. The procedure, abridged: as §2
The subject of experiment [8] is HL-60. As to the kind of experiment: Induction apoptosis in human HL60 cells assessed as PARP1 cleavage at 10 uM after 6 hrs by SDS-PAGE. The class given is functional, cell-based. Summed up: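 After 6 h at 10 µM, equal protein from whole-cell lysates run on SDS-PAGE, blotted and probed with anti-PARP-1 monoclonal antibody detecting native 116 kDa and cleaved 85 kDa forms; etoposide positive control.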

Experiment [9] deals with HL-60. Briefly: Induction apoptosis in human HL60 cells assessed as cytochrome c release from mitochondria at 10 uM after 6 hrs by Western blot analysis. The class given is functional, cell-based. The procedure, abridged: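 Cells treated 6 h at 10 µM; cytosolic fraction isolated and immunoblotted with monoclonal anti-cytochrome c (band near 15 kDa); β-actin loading control.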

For the compound `C[C@H]1[C@H](C)CC[C@]2(C(=O)O)CC[C@]3(C)C(=CC[C@@H]4[C@@]5(C)CC[C@H](O)C(C)(C)[C@@H]5CC[C@]43C)[C@H]12` [URSOLIC ACID], in the experiment with HL-60 [1], the Activity entry is “Dose-dependent effect” and the IC50 worked out at 21 µM.

Regarding `C=C(CC[C@@H](C(=O)O)[C@H]1CC[C@@]2(C)C3=C(CC[C@]12C)[C@@]1(C)CC[C@H](O)C(C)(C)[C@@H]1CC3)C(C)C` [EBURICOIC ACID], the Activity result with HL-60 [1] and in the experiment on HL-60 [5] was “Dose-dependent effect” in each case. Moreover, the IC50 in the experiment on HL-60 [1] is 25 µM. Further, the outcome in the experiment on HL-60 [2], in the experiment on HL-60 [3] and with HL-60 [4] was Active.

`C=C(CC[C@@H](C(=O)O)[C@H]1CC[C@@]2(C)C3=C(CC[C@]12C)[C@@]1(C)CC[C@H](OC(C)=O)C(C)(C)[C@@H]1CC3)C(C)C` [ACETYL EBURICOIC ACID]: the Activity result in the experiment on HL-60 [1] and in the experiment with HL-60 [5] was “Dose-dependent effect” each time. The compound also had an IC50 in the experiment with HL-60 [1] of 15 µM. Besides, the outcome with HL-60 [2], in the experiment on HL-60 [3], in the experiment on HL-60 [6], with HL-60 [4], in the experiment on HL-60 [8] and with HL-60 [9] was Active. In addition, the “fold change (FC)” value in the experiment with HL-60 [7] is reported as 7.

As for `CC(=O)O[C@H]1CC[C@]2(C)C3=C(CC[C@H]2C1(C)C)[C@]1(C)CC[C@H]([C@@H](CCC=C(C)C)C(=O)O)[C@@]1(C)CC3` [ACETYL TRAMETENOLIC ACID], the Activity result in the experiment on HL-60 [1] and in the experiment on HL-60 [5] was “Dose-dependent effect” throughout. This compound came in with an IC50 in the experiment with HL-60 [1] of 31 µM. Also, the outcome in the experiment on HL-60 [2], in the experiment with HL-60 [3], in the experiment with HL-60 [6] and with HL-60 [4] was Active.

Regarding `C=C(CC[C@@H](C(=O)O)[C@H]1C[C@H](OC(C)=O)[C@@]2(C)C3=C(CC[C@]12C)[C@@]1(C)CCC(=O)C(C)(C)[C@@H]1CC3)C(C)C`, the Activity result in the experiment with HL-60 [1] and with HL-60 [5] was “Dose-dependent effect” in each case. The compound further showed an IC50 with HL-60 [1] of 25 µM. Moreover, the result with HL-60 [2], in the experiment with HL-60 [3], with HL-60 [4] and in the experiment on HL-60 [9] was Active.

Consider `CC(C)=CCC[C@@H](C(=O)O)[C@H]1C[C@H](O)[C@@]2(C)C3=C(CC[C@]12C)[C@@]1(C)CC[C@H](O)C(C)(C)[C@@H]1CC3`, for which, in the experiment on HL-60 [1], the Activity result was “Dose-dependent effect” and the IC50 was determined as 12 µM.

Turning to `C=C(CC[C@@H](C(=O)O)[C@H]1C[C@H](O)[C@@]2(C)C3=C(CC[C@]12C)[C@@]1(C)CC[C@H](O)C(C)(C)[C@@H]1CC3)C(C)C` [SULFURENIC ACID], in the experiment on HL-60 [1], the Activity result is “Dose-dependent effect” and half-maximal inhibition (IC50) required 14 µM.

Regarding `C=C(CC[C@@H](C(=O)O)[C@H]1C[C@H](O)[C@@]2(C)C3=C(CC[C@]12C)[C@@]1(C)CCC(=O)C(C)(C)[C@@H]1CC3)C(C)C`, in the experiment with HL-60 [1], the Activity entry is “Dose-dependent effect” and the IC50 was 407 µM.
